Biological target: Peptidyl-prolyl cis-trans isomerase FKBP1A (Homo sapiens) (UniProt P62942)
Test: Apparent binding affinity to FKBP12 PPI domain (unknown origin) in PBS at pH 7 by fluorescence spectrophotometric analysis relative to FK506
Summary of the method: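 FKBP12, final 1 µM, diluted from a PBS stock (pH 7.4, 0.15 M NaCl) into phosphate buffer at 15 °C. Ligand 1–200 nM, final DMSO <0.3% v/v. Intrinsic Trp fluorescence quenching: excitation 280 nm, emission 325 nm, ligand-only spectra subtracted. Apparent Kd fitted from intensity versus ligand concentration, expressed as ratio to FK506 under identical conditions. At least 2 replicates, 3–4 at low concentrations.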

Sequence of Peptidyl-prolyl cis-trans isomerase FKBP1A (Homo sapiens) (P62942 whole entry, the tested form may be a part): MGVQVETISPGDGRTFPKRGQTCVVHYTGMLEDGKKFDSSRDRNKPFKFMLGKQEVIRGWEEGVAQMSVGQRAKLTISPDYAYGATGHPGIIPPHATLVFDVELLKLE

Row | Structure (SMILES) | Kd(app)
1 | O=C(C(=O)N1CCCC[C@H]1C(=O)NCCCc1ccccc1)c1ccccc1 | 0.5

Biological target: Peptidyl-prolyl cis-trans isomerase FKBP1A (Homo sapiens) (UniProt P62942)
Test: Binding affinity to FKBP12 PPI domain (unknown origin) in water bulk solution by fluorescence spectrophotometric analysis relative to FK506

Row | Structure (SMILES) | Ratio
2 | COc1cc(OC)c(C(=O)C(=O)N2CCCC[C@H]2C(=O)OC(CCCc2ccccc2)CCCc2ccncc2)c(OC)c1 (some centres undefined) | 1.2
3 | CO[C@H]1C[C@@H]2CC[C@@H](C)[C@@](O)(O2)C(=O)C(=O)N2CCCC[C@H]2C(=O)O[C@H]([C@H](C)C[C@@H]2CC[C@@H](O)[C@H](OC)C2)CC(=O)[C@H](C)/C=C(\C)[C@@H](O)[C@@H](OC)C(=O)[C@H](C)C[C@H](C)/C=C/C=C/C=C/1C | 0.5
4 | CCC[C@H](CCc1ccccc1)OC(=O)[C@@H]1CCCCN1C(=O)C(=O)c1ccccc1 | 1.6
5 | CCCC(CCc1ccccc1)NC(=O)[C@@H]1CCCCN1C(=O)C(=O)c1ccccc1 (mixture of isomers) | 5
6 | CCC(C)(C)C(=O)C(=O)N1CCCC[C@H]1C(=O)O[C@@H](CCc1ccccc1)c1ccccc1 | 750
7 | CCC[C@@H](CCc1ccccc1)OC(=O)[C@@H]1CCCCN1C(=O)C(=O)c1ccccc1 | 1.1
8 | C=CC[C@@H]1/C=C(\C)C[C@H](C)C[C@H](OC)[C@H]2O[C@@](O)(C(=O)C(=O)N3CCCC[C@H]3C(=O)O[C@H](/C(C)=C/[C@@H]3CC[C@@H](O)[C@H](OC)C3)[C@H](C)[C@@H](O)CC1=O)[C@H](C)C[C@@H]2OC | 1
9 | CCC(C)(C)C(=O)C(=O)N1CCCC[C@H]1C(=O)O[C@H](CCc1ccccc1)c1ccccc1 | 25
